# Screening data: PubChem BioAssay, several laboratories
# A selection: hits, their analogues and other compounds. The true share with any hit is near 9.6%.
# Lmaj promast – Leishmania major promastigote growth inhibition, primary screen; Leishmania major promastigotes, resazurin fluorescence viability; inhibition, % at 10 µM; hit rate 9% among 200,000; AID 1063, 2008; in the data active means inhibition above about 50%;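 further: promastigotes grown with compound for 44 hours at 28 °C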
# PTEN del growth – growth suppression of PTEN-null HCT116, primary screen, cell-based, CellTiter-Glo. HCT116 PTEN-null viability, 60 h; hits give low values. viability, % at 10 µM. hit rate 1.2% among 140,000;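 active means viability at or below a set limit, 4 SD under the median of all tested compounds, cut at about 3.7% in these data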;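 further: PTEN knockout HCT116 line with beta catenin targeted HCT116 as companion control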
# PMI act satM6P – human PMI activators, high substrate, primary screen, biochemical, fluorescence intensity, near-saturating mannose 6-phosphate; hit rate 0.34% among 190,000; AID 1216, 2008; activation factor at 20 µM; Mannose-6-phosphate isomerase (Homo sapiens), P34949; coupled PMI enzyme assay, resazurin fluorescence, 20 min; hits give high values; 1 = untreated enzyme, 0 = substrate-free blank;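 active means activation factor of 2 or more at 20 µM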
# Target sequence (P34949 whole entry, looked up): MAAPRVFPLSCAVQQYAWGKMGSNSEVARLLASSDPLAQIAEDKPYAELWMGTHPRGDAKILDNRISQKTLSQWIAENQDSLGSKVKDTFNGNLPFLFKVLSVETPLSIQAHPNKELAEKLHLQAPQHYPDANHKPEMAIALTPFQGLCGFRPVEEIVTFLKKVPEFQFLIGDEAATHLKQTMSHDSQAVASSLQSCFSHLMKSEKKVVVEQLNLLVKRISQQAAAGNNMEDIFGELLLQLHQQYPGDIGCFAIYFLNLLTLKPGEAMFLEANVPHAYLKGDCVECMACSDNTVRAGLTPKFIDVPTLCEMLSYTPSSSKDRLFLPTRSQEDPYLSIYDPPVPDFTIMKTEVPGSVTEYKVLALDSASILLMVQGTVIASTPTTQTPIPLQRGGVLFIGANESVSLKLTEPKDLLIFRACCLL
#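 Test system – human PMI in coupled enzyme assay · Timing – 20 min incubation at room temperature · Detection – Diaphorase-driven resazurin-to-resorufin fluorescence, excitation 544, emission 590 nm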
# PMI activator – activators of human PMI, primary screen, biochemical, fluorescence intensity, near-Km mannose 6-phosphate | activation factor at 20 µM | hit rate 0.005% among 190,000 | Mannose-6-phosphate isomerase (Homo sapiens), P34949 | purified human PMI, coupled resazurin fluorescence, 20 min; hits give high values; 1 = vehicle control, 0 substrate-free wells;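 active means activation factor of 2 or more at 20 µM, relative to plate controls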
# bCat KO growth – primary screen for growth suppressors in beta-catenin knockout HCT116 cells (colon tumor, human); hit rate 1.5% among 140,000; viability, % at 10 µM; HCT116 beta-catenin knockout viability, CellTiter-Glo, 60 h; hits give low values;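 active means viability at or under a set limit, the compound median less 4 SD, cut at about 6% in these data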
# Numbers stand for hits; - = inactive; . = no result shown.
SMILES,Lmaj promast,PTEN del growth,PMI act satM6P,PMI activator,bCat KO growth
COC(=O)c1ccccc1NC(=O)CN(c1ccccc1)S(=O)(=O)N(C)C,-,-,.,.,-
O=C(NC(=S)Nc1cc(-c2nc3ccccc3[nH]2)ccc1Cl)c1ccc2c(c1)OCO2,-,1.5,-,-,1.6
Cc1cccc(-c2nc(CN3CCCC(C(=O)NC4CCCC4)C3)c(C)o2)c1 (configuration not stated),-,-,-,-,-
Oc1ccccc1C1=Nc2nc3ccccc3n2C(c2ccccc2)C1 (configuration not stated),91,-,-,-,-
Cc1ccc(-c2[nH]nc3c2C(c2ccsc2)C(C#N)=C(N)O3)cc1 (configuration not stated),-,-,-,-,-
COC(=O)c1ccc(/C=N/NC(=O)c2cccc(F)c2)cc1,-,-,-,-,-
CCOC(=O)c1ccc(S(=O)(=O)Nc2ccc3cn[nH]c3c2)cc1,68,-,-,-,-
COc1ccc(C(=O)/C=C/C(=O)N(Cc2ccc(F)cc2)C(C(=O)NC2CCCCC2)c2ccncc2)c(O)c1 (configuration not stated),71,-,-,-,-
O=C(Nc1ccccc1)c1sc2cc(C(F)(F)F)cnc2c1-c1cccs1,59,-,-,-,-
CN=C1S/C(=C\c2cc(C)n(-c3ccccc3F)c2C)C(=O)N1C,62,-,-,-,-
Cc1cc(OCC[N+]2(C)CCCCC2)nc2ccccc12,-,-,-,-,-
Cc1c(Cl)cccc1NC(=S)NC1CCN(Cc2ccccc2)CC1,86,-,-,-,-
COc1ccccc1NC(=O)c1ccc2c(c1)nnn2C,-,.,-,-,.
CN(C)CC(C)(C)NS(=O)(=O)c1ccc(Cl)cc1,-,-,-,-,-
Cc1cc(C)n(-c2nc(NC(C)(C)C)nc(NC(C)(C)C)n2)n1,-,-,-,-,4.6
Cc1oc(-c2ccc(Cl)cc2)nc1CN1CCC(C(=O)NCCCN2CCOCC2)CC1,101,-,-,-,-
Cc1ccc(NC(=O)c2ccco2)c([N+](=O)[O-])c1,-,.,-,-,.
COc1ccc(OC)c(S(=O)(=O)N(C)CC(=O)Nc2ccccc2OC)c1,-,-,-,-,-
CCCn1c(=O)n(C)c(=O)c2c(SCC(=O)NCc3ccco3)nc(C3CC3)nc21,-,-,-,-,-
O=C(CN1CCSCC1)N/N=C/c1ccc(F)c(F)c1,-,-,-,-,-
COc1ccc(CN(Cc2cccnc2)S(=O)(=O)c2ccc(-n3cnnn3)c(C)c2)cc1OC,86.6,-,-,-,-
Cc1ccc(Cl)cc1NC(=O)CC1NCCNC1=O (configuration not stated),-,-,-,-,-
COc1ccc(S(=O)(=O)N2CCN(S(=O)(=O)c3ccc4c(c3)OCCO4)CC2)cc1,-,-,-,-,-
CCOC(=O)c1cnc(Nc2nc3ccccc3o2)nc1CSC(=S)N(CC)CC,100,-,-,-,-
CCC1CCCCN1S(=O)(=O)c1ccc(S(=O)(=O)N(Cc2cccs2)C2CC2)cc1 (configuration not stated),100,-,-,-,-
